# Source: PubChem
# An excerpt weighted towards active compounds, which were near 1.7% of everything screened.
# V-ATPase pHluor = regulators of yeast V-ATPase proton transport; 0.37% of 350,000 active; S. cerevisiae, pHLuorin cytosolic pH fluorescence; response, % at 10 µM; in the data active means response mostly above about 7.3%, no sharp cut-off; inactive means mostly below about 5.4%; further: actives read high
# CaV13 ICDI inh = Primary screen for inhibitors of IQ motif and Ca2+-dependent inactivation inhibitor domain binding in CACNA1D, Förster resonance energy transfer in living cells, … | HEK cells, CFP/YFP FRET ICDI-IQ, plate reader, 10 min; percent FRET-ratio fall versus neutral wells | inhibition, % at 12.3 µM | 0.098% of 340,000 active | AID 743397;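 active means mean replicate inhibition of at least 30% and at least 1% of replicates passing that level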;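 further: 0% = median of the neutral control wells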
# Vif inh = blocks HIV Vif function | HEK293T cells, Vif self-association by quenched fluorescence, imaging, 24 h | inhibition, % at 7.49 µM | 0.35% of 340,000 active | AID 602346; in the data active means inhibition above about 50%, passing the limit was not always enough
# NTR1 ag = activates human neurotensin receptor 1; NTR1-U2OS beta-arrestin-GFP spot imaging, agonist mode; activation, % at 20 µM; 0.17% of 330,000 active; AID 493036;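 active means activation at or above 40% of the spot to cytoplasm intensity ratio, with at least 20 cells analyzed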;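 further: 0% = DMSO without peptide and 100% = 100 nM NTR1 peptide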
# SR-BI HDL uptake = inhibitors of mouse SR-BI mediated HDL lipid uptake; Q61009; ldlA[mSR-BI] CHO cells, DiI-HDL uptake fluorescence, 3 h; inhibition, % at 12.5 µM; 0.96% of 320,000 active;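 active means mean replicate inhibition of at least 70% and a set share of replicates each scoring 70 or more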;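 further: 0% = median of neutral control wells and 100% = median of positive control wells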
# Target sequence (Q61009 whole entry, looked up): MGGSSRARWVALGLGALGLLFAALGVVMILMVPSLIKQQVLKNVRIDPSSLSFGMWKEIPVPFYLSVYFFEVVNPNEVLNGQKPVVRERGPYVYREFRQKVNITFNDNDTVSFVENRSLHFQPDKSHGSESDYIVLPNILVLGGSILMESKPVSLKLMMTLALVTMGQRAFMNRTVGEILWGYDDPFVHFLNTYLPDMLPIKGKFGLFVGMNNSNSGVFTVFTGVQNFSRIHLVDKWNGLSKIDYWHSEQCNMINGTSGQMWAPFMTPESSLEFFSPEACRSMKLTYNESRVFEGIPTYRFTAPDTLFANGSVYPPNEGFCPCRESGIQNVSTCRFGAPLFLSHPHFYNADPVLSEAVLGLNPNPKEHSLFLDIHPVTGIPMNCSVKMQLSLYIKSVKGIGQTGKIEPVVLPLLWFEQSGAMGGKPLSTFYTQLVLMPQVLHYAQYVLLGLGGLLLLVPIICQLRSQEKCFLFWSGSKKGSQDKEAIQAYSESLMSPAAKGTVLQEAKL
# SR-BI DiI-HDL act = activators of SR-BI mediated HDL lipid uptake | AID 504775 | CHO ldlA[mSR-BI] cells, DiI-HDL uptake fluorescence, 3 h; 100 = double the neutral-control signal | activation, % at 12.5 µM | 0.096% of 320,000 active;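 active means mean replicate activation of at least 60% and every replicate at or above 60%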;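 further: 0% = median plate neutral-control signal and 100% = twice that signal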
#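 System: LDL receptor-deficient CHO ldlA cells overexpressing murine SR-BI | Timing: 3 h uptake period with compound, 37 °C | Medium: HEPES-buffered (25 mM, pH 7.4) F12 plus 0.5% BSA | Dosing: Single-point compound dose | Signal: Bottom-read fluorescence, 550/595 nm | Read-out: Retained DiI signal reflecting DiI-HDL uptake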
# * = called active by the depositor; . = not tested or not shown.
SMILES,V-ATPase pHluor,CaV13 ICDI inh,Vif inh,NTR1 ag,SR-BI HDL uptake,SR-BI DiI-HDL act
N#Cc1ccc(-c2csc(NC3=NCCCCC3)n2)cc1,4,-5,19,.,75*,-75
CC1CCN(C2=C(NS(=O)(=O)c3ccc(Cl)cc3)C(=O)c3ccccc3C2=O)CC1,2,-5,-6,4,4,-4
Cc1oc(-c2ccc(F)cc2)nc1CN1CCCC(C(=O)N2CCOCC2)C1 (stereo not given),6,-7,21,0,-16,16
CC[C@]12c3[nH]c4ccc(OC)cc4c3CCN1C(=O)C(CC(=O)NC(C)(C)C)C[C@@H]2C(=O)N1CCN(C(=O)c2ccco2)CC1 (stereo not given in full),-2,-9,.,2,0,0
Cc1c(N=c2c(=O)c3ccccc3c2=O)c(=O)n(-c2ccccc2)n1C,.,.,.,4,.,.
CCCCNc1c(-c2ccc(-c3ccc(C(C)=O)cc3)c(OC)c2)nc2cc(C)ccn12,6,-6,-7,7,72*,-72
Cc1ccc(-c2csc(N3CCN(c4cc5c(cc4Cl)nc(-c4ccncc4)n5CCN4CCCCC4)CC3)n2)cc1,-5,-10,3,9,49,-49
COCCN1Cc2cc(C(=O)OC)c3c(c2C1=O)c1cc(F)ccc1n3C(=O)c1ccccc1,.,-4,.,.,.,.
CC(=O)Nc1nc(C)c(-c2csc(Nc3ccc(O)cc3)n2)s1,-4,.,61*,7,59,-59
COc1ccc(-c2cc3cc(F)ccc3cn2)cc1,-9,-5,-7,4,34,-34
COc1ccc(NC(=O)Nc2ccc(OC)c(OC)c2)c([N+](=O)[O-])c1,-3,-5,3,9,10,-10
COc1ccc(CCNC(=O)c2cc(S(=O)(=O)N3CCCCCC3)ccc2OC)cc1OC,-2,-2,-9,1,13,-13
CCCCOc1ccc(/C=C/C2=CC(C)(C)NC(=S)N2)cc1OCC,1,-5,-1,4,89*,-89
O=C(Nc1ccccc1C(=O)O)c1cccc(NC(=O)c2ccccc2Cl)c1,1,8,13,-1,34,-34
CN(Cc1ccncc1)C(=O)[C@@H]1CCCN1C(=O)[C@@H]1CCCN1,.,-10,.,.,.,.
O=C(Nc1ccc(F)cc1F)c1csc(-c2ccncc2)n1,0,-5,3,0,-9,9
NS(=O)(=O)c1ccc(N=Nc2c(-c3ccccc3)[nH]n(-c3nc(-c4ccccc4)cs3)c2=O)cc1,1,-3,6,10,112*,-112
CN(C)c1ccc(N=C/C=C2\N(C)c3ccccc3C2(C)C)cc1,1,.,15,1,-1,1
CCc1ccccc1NC1=NCC(=O)N1Cc1ccccc1,16*,-4,-6,-5,0,0
CCC(C(=O)Nc1ccc(OC)c(Cl)c1)c1ccccc1 (stereo not given),0,-6,.,0,14,-14
C=CC[C@H](CC(=O)N(CCO)Cc1ccccc1)C(=O)N[C@@H](C)COC(=O)[C@H](CC=C)CC(=O)OC(C)(C)C,-6,-3,-2,0,0,0
Cc1ccc(NC2CC(=O)N(c3cccc([N+](=O)[O-])c3)C2=O)cc1 (stereo not given),0,-6,2,-1,83*,-83
Cn1c(CSc2ncn[nH]2)nc2ccccc21,4,-5,2,0,-68,68*
O=C(Cc1nc2ccccc2[nH]c1=O)c1ccccc1,-4,58*,-9,.,33,-33
Cc1ccc(C2=NOC(C)(c3nnc(-c4ccncc4)o3)C2)cc1 (stereo not given),11,-5,135*,6,3,-3
Cc1ccc(NC(=O)c2ccc(OCc3c(C)noc3C)cc2)cc1C,0,-2,-18,3,89*,-89
